Assay results published in publication PMC2951064 (Journal of Medicinal Chemistry, 2010).

Columns and labels:
[1] = test system: wtBcr-Abl-Ba/F3; test: Antiproliferative activity on wtBcr-Abl-Ba/F3; assay type: cell-based, murine; details: for cellular Bcr-Abl inhibitory activity (in words): wild-type Bcr-Abl
[2] = test system: parental Ba/F3; test: Cytotoxicity on parental Ba/F3 cells; assay type: cell-based, murine; details: Mus musculus, BaF3, read-out: cellular EC50 Wt-Ba/F3
Procedure, shortened: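 Untransfected IL-3-dependent Ba/F3 cells were grown in RPMI 1640 with 10% FBS, 1% L-glutamine and 10% WEHI-conditioned medium as the IL-3 source, at 37 °C under 5% CO2. Cells were exposed to test compound for 48 h, and viability was measured by CellTiter-Glo luminescence.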

[3] = test system: T315I Bcr-Abl; test: Antiproliferative activity on T315I Bcr-Abl mutant Ba/F3 cells; assay type: cell-based, murine; details: for EC50: Mus musculus, BaF3, read-out: cellular EC50 T315I
Procedure, shortened: (§1)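 IL-3-dependent murine Ba/F3 cells were transfected with a pEYK vector carrying p210 Bcr-Abl with the point mutation. Cells were grown in RPMI 1640 with 10% FBS, 1% L-glutamine and 25 μg/mL zeocin at 37 °C under 5% CO2. Test compound was applied for 48 h, and proliferation was read by CellTiter-Glo luminescence.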

[4] = test system: E505K Bcr-Abl; test: Antiproliferative activity on E505K Bcr-Abl mutant Ba/F3 cells; assay type: cell-based, murine; details: Mus musculus, BaF3, read-out: cellular EC50 E505K
Procedure, shortened: as §1

[5] = test system: E255V Bcr-Abl; details: background statement, ref not given; cited from earlier work
[6] = test system: panel of 80 diverse kinases; details: cited from earlier work
[7] = test system: 40 other tyrosine kinases; details: cited from earlier work
[8] = test system: Y253H Bcr-Abl; details: background statement, ref not given; cited from earlier work
[9] = test system: T315I Bcr-Abl; details: cited from earlier work

Row | SMILES | cellular Bcr-Abl inhibitory activity (in words) [1] | further results
1 | NC(=O)c1ccccc1-c1cc(Nc2ccc(OC(F)(F)F)cc2)ncn1 [5b] | inactive | 
2 | CS(=O)(=O)Nc1ccc(-c2cc(Nc3ccc(OC(F)(F)F)cc3)ncn2)cc1 [5h] |  | EC50 [2]: > 10 µM; EC50 [3]: > 10 µM; EC50 [4]: > 10 µM
3 | CN(c1ccc(OC(F)(F)F)cc1)c1cc(NCCN2CCOCC2)ncn1 [8a] | complete loss of cellular activity | 
4 | COc1ccc(Nc2cc(NCCN3CCOCC3)ncn2)cc1 [8b] | complete loss of activity | 
5 | FC(F)(F)Oc1ccc(Oc2cc(NCCN3CCOCC3)ncn2)cc1 [8d] | complete loss of cellular activity | 
6 | FC(F)(F)Oc1ccc(-c2cc(NCCN3CCOCC3)ncn2)cc1 [8e] | complete loss of cellular activity | 
7 | FC(F)(F)Oc1ccc(CNc2cc(NCCN3CCOCC3)ncn2)cc1 [8g] | completely inactive | 
8 | FC(F)(F)Oc1ccc(Nc2ccnc(NCCN3CCOCC3)n2)cc1 [9d] | inactive | 
9 | FC(F)(F)Oc1ccc(Nc2cncc(NCCN3CCOCC3)n2)cc1 [9e] | inactive | 
10 | FC(F)(F)Oc1ccc(Nc2ccc(NCCN3CCOCC3)nn2)cc1 [9f] | inactive | 
11 | CN(c1ccc(OC(F)(F)F)cc1)c1cc(-c2ccncc2)ncn1 [9g] | complete loss of cellular activity | 
12 | Fc1ccc(Nc2cc(-c3ccncc3)ncn2)cc1 [9h] | complete loss in activity | 
13 | FC(F)(F)c1ccc(Nc2cc(-c3ccncc3)ncn2)cc1 [9j] | retained some activity | 
14 | FC(F)(F)Oc1ccc(Nc2ncnc(NCCN3CCOCC3)n2)cc1 [9l, N2-(2-morpholinoethyl)-N4-(4-(trifluoromethoxy)phenyl)-1,3,5-triazine-2,4-diamine] | inactive | 
15 | CN1CCN(C(=O)c2cc3c(Nc4ccc(OC(F)(F)F)cc4)ncnc3s2)CC1 [14d] |  | fold more potent than 14c ([1]; cellular Bcr-Abl EC50, versus compound lacking N-methylation (14c)): approximately 10 fold; EC50 [2]: > 10 µM; EC50 [3]: > 10 µM; EC50 [4]: > 10 µM
16 | NC(=O)c1cccc(-c2cc(Nc3ccc(OC(F)(F)F)cc3)ncn2)c1 [compound 1] | active | activity on E255V mutant (in words) [5]: active; activity on T315I gatekeeper mutant (in words) [3]: inactive; inhibition of biochemical activity of a panel of 80 diverse kinases (in words) [6]: did not inhibit; inhibition of 40 other tyrosine kinases in cellular assays (in words) [7]: did not inhibit; activity on Y253H mutant (in words) [8]: active
17 | O=C(NCCO)c1cccc(-c2cc(Nc3ccc(OC(F)(F)F)cc3)ncn2)c1 [compound 2, N-(2-Hydroxyethyl)-3-(6-(4-(trifluoromethoxy)phenylamino)pyrimidin-4-yl)benzamide] |  | synergy with nilotinib on proliferation of T315I Bcr-Abl (in words) [9]: capable of synergizing
18 | Cc1cn(-c2cc(NC(=O)c3ccc(C)c(Nc4nccc(-c5cccnc5)n4)c3)cc(C(F)(F)F)c2)cn1 [nilotinib, reference compound] |  | EC50 ([1]; Mus musculus, read-out: wt Bcr-Abl-Ba/F3 EC50): 0.04 µM
